Results as given in ChEMBL document CHEMBL3763025, “Synthesis of novel diflunisal hydrazide-hydrazones as anti-hepatitis C virus agents and hepatocellular carcinoma inhibitors” (Eur J Med Chem, 2016).
Active and inactive are the calls of the source. No cut-off for these calls is given here.

Tests used:
Hepatitis C virus [1] = assay: Antiviral activity against HCV genotype 2a infected in Huh7.5 FGR-JC1-Rluc2A cells assessed as inhibition of viral replication at 50 uM after 42 hrs by MTS assay relative to control; type: functional; settings: Hepacivirus hominis, Huh7.5, 42 h, in the assay text read “Renilla luciferase reporter assay” for “MTS assay”
Outline: (§1)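 Replicon reporter cells (Huh7/Rep-Feo1b or Huh7.5-FGR-JC1-Rluc2A) grown in DMEM with 10% fetal calf serum and 0.5 mg/mL G418 at 37°C, 5% CO2. Seeded at 1x10^4 per well, compound added 8 h after seeding at 50 µM for 42 h. Luciferase signal expressed relative to equivalent DMSO-treated controls. Average of three independent experiments.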

Hepacivirus hominis = assay: Inhibition of HCV NS5B RNA dependent RNA polymerase using UTP/[alpha-32P]UTP as substrate at 50 uM after 1 hr by liquid scintillation counter analysis
[2] = Cytotoxicity against human Huh7.5 cells assessed as cell viability after 42 hrs by MTS assay; type: cell-based, Huh-7
Outline: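 CC50 measured in parental Huh7.5 cells using the colorimetric MTS assay, with equal amounts of DMSO as control. Mean of three independent experiments with standard deviation.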

Hepatitis C virus [3] = assay: Antiviral activity against HCV genotype 1b infected in Huh7/Rep-Feo1b cells assessed as inhibition of viral replication at 50 uM after 42 hrs by MTS assay relative to control; type: functional, Hepacivirus hominis; settings: Huh-7, 42 h; outline: as §1
Hepatitis C virus [4] = assay: Antiviral activity against HCV genotype 1b infected in Huh7/Rep-Feo1b cells assessed as inhibition of viral replication after 42 hrs by MTS assay; type: functional, organism-based, Hepacivirus hominis; settings: Huh-7, 42 h
Outline: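 Huh7/Rep-Feo1b replicon reporter cells kept in DMEM with 10% fetal calf serum and 0.5 mg/mL G418 at 37°C, 5% CO2. Cells seeded at 1x10^4 per well, dosed 8 h later and incubated 42 h with DMSO as control. Luciferase signal read relative to DMSO. EC50 derived from dose-response curves at 8-10 concentrations, mean of three independent experiments with standard deviation.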

[5] = Selectivity index, ratio of CC50 for human Huh7.5 cells to EC50 for HCV genotype 1b infected in Huh7/Rep-Feo1b cells; design: species or system Huh-7
Outline: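 Selectivity index taken as the ratio of CC50 (MTS assay, parental Huh7.5 cells) to EC50 (dose-response curves at 8-10 concentrations, Huh7/Rep-Feo1b luciferase replicon, 42 h treatment).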

HepG2 = assay: Cytotoxicity against human HepG2 cells assessed as inhibition of cell proliferation after 72 hrs by sulforhodamine B assay; type: functional, cell-based
Outline: (§2)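 Liver cancer cells grown in DMEM or RPMI with 10% FCS, 2 mM L-glutamine and penicillin/streptomycin at 37°C, 5% CO2. Plated at 1000-3000 cells per well for 24 h, then exposed to 2.5–40 µM for 72 h. Cells TCA-fixed, stained with 0.4% sulforhodamine B in 1% acetic acid, dye solubilized in 10 mM Tris base, absorbance read at 515 nm. Normalized to DMSO, triplicate.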

Huh-7 [6] = assay: Induction of apoptosis in human HuH7 cells assessed as DNA fragmentation at IC50 after 72 hrs by hoechst 33258 staining based fluorescence microscopy; type: functional, cell-based
[7] = Cell cycle arrest in human Mahlavu cells assessed as accumulation at subG1/G0 phase at IC50 after 72 hrs by propidium iodide staining-based Muse cell cycle analyzer; type: functional
Huh-7 [8] = assay: Induction of apoptosis in human HuH7 cells assessed as cleavage of PARP protein at IC50 after 72 hrs by Western blot analysis; type: functional, cell-based
Outline: (§3)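 Cells plated in 100 mm dishes. […] Western blot probed with anti-PARP to detect cleaved PARP, with β-actin as loading control.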

[9] = Cytotoxicity against human Mahlavu cells assessed as inhibition of cell proliferation after 72 hrs by sulforhodamine B assay; type: functional, cell-based; outline: as §2
[10] = Cytotoxicity against human SNU475 cells assessed as inhibition of cell proliferation after 72 hrs by sulforhodamine B assay; type: functional, cell-based, SNU-475; outline: as §2
[11] = Cytotoxicity against human HuH7 cells assessed as inhibition of cell proliferation after 72 hrs by sulforhodamine B assay; type: functional, cell-based, Huh-7; outline: as §2
[12] = Cytotoxicity against human FOCUS cells assessed as inhibition of cell proliferation after 72 hrs by sulforhodamine B assay; type: functional, cell-based; outline: as §2
Mahlavu = assay: Induction of apoptosis in human Mahlavu cells assessed as cleavage of PARP protein at IC50 after 72 hrs by Western blot analysis; type: functional, cell-based; outline: as §3
[13] = Cytotoxicity against human Hep3B cells assessed as inhibition of cell proliferation after 72 hrs by sulforhodamine B assay; type: functional, cell-based, Hep 3B2; outline: as §2
Huh-7 [14] = assay: Induction of apoptosis in human HuH7 cells assessed as nuclear condensation at IC50 after 72 hrs by hoechst 33258 staining based fluorescence microscopy; type: functional, cell-based

| SMILES | inhibition at 50 µM (Hepatitis C virus [1]) | inhibition (Hepacivirus hominis) | CC50 at 42 h [2] | inhibition at 50 µM (Hepatitis C virus [3]) | EC50 (Hepatitis C virus [4]) | Ratio CC50/EC50 [5] | also measured |
| --- | --- | --- | --- | --- | --- | --- | --- |
| O=C(N/N=C/c1ccccc1Cl)c1cc(-c2ccc(F)cc2F)ccc1O | 78% | 7% | < 50 µM | 90% | – | – | – |
| O=C(N/N=C/c1ccc2ccccc2c1)c1cc(-c2ccc(F)cc2F)ccc1O | 58% | inactive | > 100 µM | 65% | – | – | – |
| O=C(N/N=C/c1ccc(C(F)(F)F)cc1)c1cc(-c2ccc(F)cc2F)ccc1O | 99% | 12% | < 50 µM | 86% | – | – | – |
| O=C(N/N=C/c1ccncc1)c1cc(-c2ccc(F)cc2F)ccc1O | 23% | 7% | > 50 µM | 33% | – | – | – |
| O=C(N/N=C/c1cccc2ccccc12)c1cc(-c2ccc(F)cc2F)ccc1O | 70% | inactive | > 200 µM | 79% | 16.5 µM | >6.1 | – |
| O=C(N/N=C/c1ccccn1)c1cc(-c2ccc(F)cc2F)ccc1O | 90% | inactive | > 100 µM | 79% | 3.9 µM | >25.6 | IC50 (HepG2; Homo sapiens, HepG2, 72 h, read-out: IC50): 10.3 µM; Activity (Huh-7 [6]): Active; Activity [7]: Active; Activity (Huh-7 [8]): inactive; IC50 [9]: 4.74 µM; IC50 ([10]; Homo sapiens, SNU-475, 72 h, read-out: IC50): 8.33 µM; IC50 ([11]; Homo sapiens, Huh-7, 72 h, read-out: IC50): 10 µM; IC50 [12]: 9.29 µM; Activity (Mahlavu): Active; IC50 ([13]; Homo sapiens, Hep3B, 72 h, read-out: IC50): 16.2 µM; Activity (Huh-7 [14]): Active |
| O=C(N/N=C/c1cccc(Oc2ccccc2)c1)c1cc(-c2ccc(F)cc2F)ccc1O | 99% | 14% | < 50 µM | 92% | – | – | – |
| O=C(N/N=C/c1c(Cl)cccc1Cl)c1cc(-c2ccc(F)cc2F)ccc1O | 96% | inactive | < 50 µM | 72% | – | – | – |
| O=C(N/N=C/c1ccc(Cl)c(Cl)c1)c1cc(-c2ccc(F)cc2F)ccc1O | 95% | inactive | < 50 µM | 66% | – | – | – |
| O=C(O)c1cc(-c2ccc(F)cc2F)ccc1O [DIFLUNISAL] | – | – | – | – | – | – | IC50 (HepG2; hepg2): Not Active; Activity (Huh-7 [6]): inactive; IC50 [9]: 51.7 µM; IC50 ([10]; snu-475): Not Active; IC50 ([11]; huh-7): Not Active; IC50 [12]: 29.8 µM; IC50 ([13]; hep 3b2): Not Active; Activity (Huh-7 [14]): inactive |
| O=C(N/N=C/c1c(F)cccc1F)c1cc(-c2ccc(F)cc2F)ccc1O | 72% | inactive | > 100 µM | 69% | – | – | – |
| CCc1ccc(/C=N/NC(=O)c2cc(-c3ccc(F)cc3F)ccc2O)s1 | 96% | inactive | > 50 µM | 65% | – | – | – |
| O=C(N/N=C/c1ccc2c(c1)OC(F)(F)O2)c1cc(-c2ccc(F)cc2F)ccc1O | 95% | inactive | < 50 µM | 65% | – | – | – |
| O=C(N/N=C/c1c(F)cccc1Cl)c1cc(-c2ccc(F)cc2F)ccc1O | 74% | 11% | > 50 µM | 83% | 3.9 µM | >12.8 | – |
| O=C(N/N=C/c1cccc(C(F)(F)F)c1)c1cc(-c2ccc(F)cc2F)ccc1O | 99% | 18% | < 50 µM | 87% | – | – | – |
| Cc1ccc(/C=N/NC(=O)c2cc(-c3ccc(F)cc3F)ccc2O)s1 | 95% | 8% | > 50 µM | 64% | – | – | – |
| N#Cc1ccc(/C=N/NC(=O)c2cc(-c3ccc(F)cc3F)ccc2O)cc1 | 82% | inactive | > 200 µM | 77% | 11.8 µM | >16.9 | – |
| O=C(N/N=C/c1cccnc1)c1cc(-c2ccc(F)cc2F)ccc1O | 88% | 8% | > 200 µM | 83% | 8.1 µM | >24.7 | – |
| O=C(N/N=C/c1cccs1)c1cc(-c2ccc(F)cc2F)ccc1O | 98% | 17% | > 50 µM | 91% | 15.6 µM | >3.2 | – |
| O=C(N/N=C/c1cccc(Br)c1)c1cc(-c2ccc(F)cc2F)ccc1O | 92% | 9% | < 50 µM | 81% | – | – | – |
